Most compounds without a hit are left out; they make up all but 4.5% or so of the library.
MDM2 E3 inh – inhibitors of human Mdm2 E3 ubiquitin ligase. Q00987. cell-based MDM2 ubiquitination luciferase reporter, 2 h; 0 = plate control, 100 = twice control, blank-subtracted. signal enhancement, % at 5 µM. 0.11% of 210,000 active;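 active = signal enhancement of 30% or more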;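 note: luminescence tracks abundance of the self-degrading MDM2-luciferase fusion protein; higher signal means inhibition of MDM2 E3 ligase activity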
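Test system: mammalian cells stably expressing self-ubiquitinating, self-degrading MDM2 E3–luciferase fusion; Amount: 2000 cells in each well; Medium: DMEM; Schedule: 4 h settle plus 2 h compound, 37 °C; Technique: SteadyLite luciferase luminescence after 15 min room-temperature reagent incubation; Benchmarks: plate control and blank wells.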
PERK inh – human PERK inhibition, primary cell-based screen; AID 1416; 0.17% of 220,000 active; inhibition, % at 5.6 µM; Q9NZJ5; CHO PERK-DD fusion, SEAP luminescence translation reporter;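 active = inhibition above the mean inhibition of all tested compounds plus 3 SD, set separately per screening campaign, cut at about 2.9% in these data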;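 note: PERK kinase domain activated by AP20187 dimerizer at 100 nM; 0% = DMSO with dimerizer and 100% = rapamycin at 8.4 µM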
APP 5'UTR act – APP 5'UTR luciferase reporter activation; SH-SY5Y APP 5'UTR luciferase reporter, luminescence; zero percent = DMSO vehicle wells; activation, % at 2 µM; 1% of 190,000 active;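 active = activation above a set limit, based on mean plus 3 SD of controls, cut at about 140% in these data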
NF-kB neuron act – compounds increasing NF-kB expression in human neuronal cells; NF-kB reporter expression; active compounds read high; fold change at 12.5 µM; 1.6% of 190,000 active; in the data active = fold change above about 3.3
AHR act – activates the human aryl hydrocarbon receptor. P35869. AHR-responsive luciferase reporter cells, luminescence. activation, % at 5 µM. 2.5% of 320,000 active. AID 2796; in the data active = activation above about 47%;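 note: 0% = vehicle wells and 100% = reference agonist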
STAT1 activator – increases IFN-gamma driven STAT1 reporter signal | 2.6% of 200,000 active | AID 932 | activation (% of control), % at 5.5 µM | NIH 3T3 STAT1-luciferase reporter, luminescence; 100% = IFN-gamma alone, no compound;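 active = activation above the screen-wide mean activation plus 3 SD, cut at about 130% in these data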;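 note: raw ratio to IFN-gamma control signal so 100% means no change and 0% no light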
AHR act cf – confirmation of human aryl hydrocarbon receptor activators | human cells, AHR-responsive luciferase reporter, luminescence | AID 2845 | shares compounds with AHR act | activation, % at 9 µM | 87% of 2,300 active; in the data active = activation above about 49%;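 note: HepG2 hepatoma cells carrying a DRE-driven firefly luciferase reporter; 0% = vehicle wells and 100% = reference agonist wells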
PXR act counter – counter-screen for AHR activators: human PXR activators | shares compounds with AHR act | cell-based PXR reporter, luciferase luminescence | activation, % at 11.6 µM | 88% of 2,300 active | AID 434939; in the data active = activation above about 11%;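 note: human hepatoma DPX-2 cells expressing full-length human PXR; 0% = DMSO and 100% = reference agonist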
Target sequence (O75469 whole entry, looked up): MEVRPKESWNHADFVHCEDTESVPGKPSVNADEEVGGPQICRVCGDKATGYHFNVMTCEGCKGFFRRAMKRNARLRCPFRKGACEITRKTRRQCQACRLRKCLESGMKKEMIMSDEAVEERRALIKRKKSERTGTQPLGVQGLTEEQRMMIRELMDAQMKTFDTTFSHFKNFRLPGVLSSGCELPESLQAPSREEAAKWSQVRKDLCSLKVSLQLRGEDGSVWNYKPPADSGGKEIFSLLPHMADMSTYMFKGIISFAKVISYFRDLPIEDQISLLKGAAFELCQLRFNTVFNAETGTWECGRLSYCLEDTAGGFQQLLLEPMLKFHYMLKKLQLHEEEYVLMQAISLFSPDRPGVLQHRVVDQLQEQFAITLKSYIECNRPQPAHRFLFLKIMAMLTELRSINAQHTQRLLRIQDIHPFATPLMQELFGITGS
Numbers without * were called inactive; x = no result shown.

SMILES | MDM2 E3 inh | PERK inh | APP 5'UTR act | NF-kB neuron act | AHR act | STAT1 activator | AHR act cf | PXR act counter
COc1ccc(C)c2sc(NNC(=O)COc3ccccc3)nc12 | -16.8 | 0.1 | 3.8 | 1.11 | 79.5* | 100.6 | 98.6* | 14.6*
C/C=C1\COC(C(=O)NCc2ccccc2)(C(F)(F)F)C=C1C=C(C)C (stereo unspecified) | x | x | x | x | -0.3 | x | x | x
CN(C)CCCN(C(=O)c1cc2cc([N+](=O)[O-])ccc2s1)c1nc2cc3c(cc2s1)OCCO3 | x | x | x | x | -7.7 | x | x | x
Brc1ccc(-c2nc(-c3ccccc3)no2)o1 | -12.7 | 0.4 | 143.0* | 4.13* | 124.0* | 149.2* | 147.9* | 19.1*
CCN(CC)C(=O)Cn1cc(C(=O)C(=O)N2CCc3ccccc32)c2ccccc21 | -13.9 | 1.0 | 1.8 | 1.09 | 97.8* | 89.5 | 88.5* | 243.2*
COc1ccc(-c2[nH]c(-c3ccc(F)cc3)nc2SCC(=O)NCc2ccco2)cc1OC | -11.6 | 0.5 | 18.0 | 0.93 | 80.4* | 98.1 | 63.1* | 57.2*
[O-]/[N+](=C\c1ccncc1)c1ccc(Br)cc1 | -11.5 | -0.3 | 95.1 | 4.52* | 123.1* | 122.2 | 130.4* | 16.3*
COc1cccc(CNS(=O)(=O)c2c(C(=O)N3CCCCCC3)c(C)n(C)c2C)c1 | x | x | x | x | 2.8 | x | x | x
COC(=O)[C@]1(CC(C)C)N[C@H](c2ccc(-c3cccc(Cl)c3)cc2)[C@@H]2C(=O)N(C)C(=O)[C@@H]21 | x | x | x | x | 8.0 | x | x | x
NC(=O)c1c[nH]c2ccccc12 | 3.1 | 1.7 | 4.3 | 1.1 | 6.2 | 101.1 | x | x
O=C(NCc1ccncc1)c1ccccc1Nc1ccc(SC(F)F)cc1 | x | x | x | x | 13.2 | x | x | x
COc1ccc(-c2cc(-c3ccccc3)n[nH]2)c(O)c1 | -0.7 | 0.6 | 190.5* | 7.86* | 125.3* | 98.9 | 73.0* | 16.6*
Nc1nc(/C=C/c2ccc(F)cc2)nc(-c2ccccc2O)n1 | -3.6 | -0.1 | -10.6 | 1.07 | 109.2* | 104.0 | 135.5* | 17.8*
O=C(CSc1ccccn1)N/N=C/c1c[nH]c2ccccc12 | -2.2 | 0.2 | -3.4 | 1.28 | 26.7 | 94.5 | x | x
O=C1CC(=C2c3ccccc3-c3ccccc32)C(=O)N1CCCCN1CCN(c2ccccc2)CC1 | -10.6 | -0.3 | -11.3 | 1.22 | 3.3 | 100.8 | x | x
O=C(C1CCCO1)N1CCN(C(=S)Nc2ccccc2Cl)CC1 (stereo unspecified) | x | 0.1 | -15.7 | 1.01 | 2.1 | 105.8 | x | x
O=C(Cc1c[nH]c2ccccc12)Nc1nnc(C2CC2)s1 | -9.4 | 0.0 | -9.2 | 0.95 | 90.9* | 87.1 | 90.4* | 20.2*
O=c1c2ccccc2nc(/C=C/c2cccc([N+](=O)[O-])c2)n1CCO | x | -0.8 | -10.0 | 0.37 | 105.9* | 100.6 | 68.9* | 21.0*
CC(Oc1ccccc1F)C(=O)NC1CCS(=O)(=O)C1 (stereo unspecified) | x | x | x | x | -0.5 | x | x | x
Cc1cc(N)ccc1N=Nc1c(C)n(C)n(-c2ccccc2)c1=O | -4.1 | -0.8 | 23.8 | 1.2 | 87.4* | 116.5 | 118.8* | 24.9*
COCC(=O)N1CCc2ccc(NC(=O)c3ccc(C(F)(F)F)cc3)cc2C1 | x | x | x | x | 102.9* | x | 72.6* | x
N#C/C(=C1/CCCCCN1)c1nc2ccccc2s1 | -18.9 | 0.8 | -10.2 | 1.41 | 87.0* | 115.9 | 122.2* | 56.3*
COc1ccc(OC)c(NC(=O)CCCSc2ccccc2)c1 | x | x | x | x | -0.8 | x | x | x
Oc1ccccc1-c1cc(-c2ccccc2)n[nH]1 | x | x | x | x | 97.5* | x | 87.8* | 13.1*
O=[N+]([O-])c1cccc2ccc(/C=C/c3ccc(F)cc3)nc12 | -0.7 | -0.8 | 39.2 | 1.74 | 185.8* | 133.3* | 229.0* | 18.9*
SMILES | MDM2 E3 inh | PERK inh | APP 5'UTR act | NF-kB neuron act | AHR act | STAT1 activator | AHR act cf | PXR act counter
COc1ccc(-c2nn(Cc3ccccc3)cc2C(=O)N2CCN(c3ncccn3)CC2)cc1 | x | x | x | x | 1.6 | x | x | x
O=C(NCCc1ccccc1)c1c[nH]c2c(F)cccc2c1=O | x | x | x | x | 140.6* | x | 129.9* | 83.5*
CCCS(=O)(=O)Nc1cccc(-c2nc3cccnc3s2)c1 | -2.4 | -1.4 | x | x | 91.3* | x | 99.1* | 39.5*
CC1(C)CC(=O)C2=C(C1)N1C(=C(C#N)C2c2ccc(Cl)cc2)N=C(N)c2ccccc21 (stereo unspecified) | x | -0.3 | 0.9 | 0.49 | 96.7* | 105.3 | 7.6 | 159.3*
CCCCCC(=O)Nc1nc(C)c(-c2csc(Nc3ccccc3OC)n2)s1 | -11.7 | -1.3 | -0.5 | 1.06 | 84.9* | 111.9 | 96.4* | 50.5*
Cn1c(C(=O)N2CCC(C(N)=O)CC2)cc2cc(Cl)ccc21 | x | x | x | x | 100.9* | x | 115.6* | x

Screening results: PubChem, several laboratories
